# Experimental data published in the RNAGym collection of RNA variant scans (doi:10.1126/science.aae0568).
# Variants at the floor of the assay were thinned out.
# B1: tRNA (parent)
# chain: GUUCCGUUGGCGUAAUGGUAACGCGUCUCCCUCCUAAGGAGAAGACUGCGGGUUCGAGUCCCGUACGGAACG
# Variants of: B1
# Test: yeast fitness relative to wild type (ratio to wild type); higher = fitter; tRNA-Arg(CCU), competitive growth, 37 C, YPD
# Outline: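 Changes in genotype frequencies gave Darwinian fitness relative to wild type. Frequencies were read by 100-nucleotide paired-end sequencing of gene amplicons before and after pooled Saccharomyces cerevisiae strains, carrying tRNA-Arg(CCU) gene variants at the native locus, were competed in YPD at 37°C for 24 hours in six replicates. A genotype was kept only with ≥ 100 starting reads, and estimates < 0.5 were set to 0.5.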
row,Variant,yeast fitness
1,GUUCCGUUGGCGUAAUGGUAACGCGUCCCCCUCCUAAGGAGAAGACUGUGGGUUCGAGUCCCGUACGGAACG [U28C C49U],0.905
2,GUUCCGUUGGCGUAAUGGUAACGCGUCCCCCUCCUAAGGAGGAGACUGCGGGUUUGAGUCCCGUACGGAUCG [U28C A42G C55U A70U],≤ 0.5
3,GUUCCGUUGGCGUAAUGGUAACGCGUCCGGCUCCUGAGGAGAAGACUGCGGGUUCGAGUCCCGUACGGAACG [U28C C29G C30G A36G],≤ 0.5
4,GUUCCGUUGGCGUAAUGGUAACGCGUCCGCCUCCUAAGGAGAAGACUGCGGGUUCGAGUCCCGUACGGAACG [U28C C29G],0.566
5,GUUCCGUUGGCGUAAUGGUAACGCGUCCACCUCCUAAGGAGAAGACUGCGGGUUCGAGUCCCGUACGGAACG [U28C C29A],0.703
6,GUUCCGUUGGCGUAAUGGUAACGCGUCCCCCUCCUAAGGAGACGACUGCGGGUUCGAGUCCCGUACCGAACG [U28C A43C G67C],0.528
7,GUUCCGUUGGCGUAAUGGUAACGCGUCCCCCUCCUAAGGAGAAGCCUGCAGGUUCGAGUCCUGUACGGAACG [U28C A45C G50A C62U],≤ 0.5
8,GUUCCGUUGGCGUAAUGGUAACGCGUCCCCCUCCUAAGGAGGAGACAGCGGGUUCGAGUCCCGUACGGAACG [U28C A42G U47A],0.535
9,GUUCCGUUGGCGUAAUGGUAACGCGUCCCCCUCCUAAGGAGCCGACUGCGGGUUGGGGUCCCGUACGGAACG [U28C A42C A43C C55G A57G],≤ 0.5
10,GUUCCGUUGGCGUAAUGGUAACGCGUCCCCCUGCUAAGGGGAAGACUGCGCGUUCGAGUCUCGUUCGGAACG [U28C C33G A40G G51C C61U A65U],≤ 0.5
11,GUUCCGUUGGCGUAAUGGUAACGCGUCCCCCUGCUAAGGAGAAGACUGCGGGUUCGAGUCCCGUAAGGAACG [U28C C33G C66A],0.616
12,GUUCCGUUGGCGUAAUGGUAACGCGUCCCCCUCCUAAGGAGACCACUGCGGGUUCGAGUCGCGUUCGGAACG [U28C A43C G44C C61G A65U],≤ 0.5
13,GUUCCGUUGGCGUAAUGGUAACGCGUCCCCCUCGUAAGGGGAGGAGUGCGGAUUUGAGUCCCGUACGGAACG [U28C C34G A40G A43G C46G G52A C55U],0.613
14,GUUCCGUUGGCGUAAUGGUAACGCGUCCCCUUCCUAAGGAGAAGACUGCGGGUUCGAGUCCCGUACGGAACG [U28C C31U],0.981
15,GUUCCGUUGGCGUAAUGGUAACGCGUCCCCCUUCUAAGGAGAAGUCUGCGGGUUCGAGUCCCGUACGGAACG [U28C C33U A45U],0.578
16,GUUCCGUUGGCGUAAUGGUAACGCGUCCCCCUCCUAAGGAGAAGCCUGCGGGUUCGAGUCCCGUACGGAACG [U28C A45C],0.993
17,GUUCCGUUGGCGUAAUGGUAACGCGUCCCCCUCCUAAGGAGAAGUCUGCGGGUUCGAGUCCCGUACGGAACG [U28C A45U],0.985
18,GUUCCGUUGGCGUAAUGGUAACGCGUCCCCCUGCUAAAGAGAAGACUGCGGGUUCGAGUCCCGGACGGAACG [U28C C33G G38A U64G],≤ 0.5
19,GUUCCGUUGGCGUAAUGGUAACGCGUCCCCCUCCUAAGGAGAAGACUGCGGGUUCGGGUCCCGUACGGAACG [U28C A57G],0.896

row,Variant,yeast fitness
1,GUUCCGUUGGCGUAAUGGUAACGCGUCCCCCUCCUAAGGAGACGAAUCCGGGUUCGAGUCCCGUACGGAACG [U28C A43C C46A G48C],≤ 0.5
2,GUUCCGUUGGCGUAAUGGUAACGCGUCCCCCUGCUAAAGAGAAGACUGCGGGUCCGAGUCCCGGACGGAACG [U28C C33G G38A U54C U64G],≤ 0.5
3,GUUCCGUUGGCGUAAUGGUAACGCGUCCCCCUACUAAGGAGCAGUCUGCGGGUUCGAGUCCCGUACGGCACG [U28C C33A A42C A45U A69C],0.622
4,GUUCCGUUGGCGUAAUGGUAACGCGUCCCCCUCCUAAGGAGAAGACUGGGGGUUCGAGCCCCGUACGGAACG [U28C C49G U59C],≤ 0.5
5,GUUCCGUUGGCGUAAUGGUAACGCGUCCCCCUCCUAAGGAGAAGACUGCGGGUUCGAGUACCGUACGGAACG [U28C C60A],0.632
6,GUUCCGUUGGCGUAAUGGUAACGCGUCCCCUUCCUAAGGAGAAGACUGCGGGUUCGAGUUCCGUACGGAACG [U28C C31U C60U],≤ 0.5
7,GUUCCGUUGGCGUAAUGGUAACGCGUCCCCCUCUUAAGGAGAAGACUGCGGGUUUGAGUCACGUACGGAACG [U28C C34U C55U C61A],0.592
8,GUUCCGUUGGCGUAAUGGUAACGCGUCCCCCUCCUAAGGAGAAGACUGCGGGUUCGAGUCCCGUGCGGAACG [U28C A65G],0.998
9,GUUCCGUUGGCGUAAUGGUAACGCGUCCCCCUCCUAAGGAGAAGACUGCGGGUUUGAGUCCCGUACCGAACG [U28C C55U G67C],0.557
10,GUUCCGUUGGCGUAAUGGUAACGCGUCCCCCUCCUAAGGAGAAGACUGCGGGUUCGUGUCCCGUUCGGAACG [U28C A57U A65U],≤ 0.5
11,GUUCCGUUGGCGUAAUGGUAACGCGUCCCCCUCCUAAGGAGAAGACUGCGGGUUCGAGUCCCGUACGGACCG [U28C A70C],0.878
12,GUUCCGUUGGCGUAAUGGUAACGCGUCCCCCUCCUAAGGAGAAGACUGUGGGUUCGAGUCCCUUACGGAACG [U28C C49U G63U],0.531
13,GUUCCGUUGGCGUAAUGGUAACGCGUCCCCCUCCUAAGGAGACGACUGCGGGUUCGAGUCCCGUACGGAACG [U28C A43C],0.758
14,GUUCCGUUGGCGUAAUGGUAACGCGUCCCCCUCCUAAGGAGAGGACUGCGGGUUCGAGUCCCGUACGGAACG [U28C A43G],0.976
15,GUUCCGUUGGCGUAAUGGUAACGCGUCCCCCUCCUAAGGAGAAGUCUCCGGGUUCGAGUCCCGUACGGAACG [U28C A45U G48C],0.638
16,GUUCCGUUGGCGUAAUGGUAACGCGUCCCCCUCCUAAGGAGAAGAGUGCGGGUUCGAGUCCCGUACGGAACG [U28C C46G],1.08
17,GUUCCGUUGGCGUAAUGGUAACGCGUCCCCCUCCUAAGGAGAAGAAUGCGGGUUCGAGUCCCGUACGGAACG [U28C C46A],0.992
18,GUUCCGUUGGCGUAAUGGUAACGCGUCCGCCUCCUAAGGAGAAGACUGCGGGUUCGAGUCCUGUACGGAACG [U28C C29G C62U],≤ 0.5
19,GUUCCGUUGGCGUAAUGGUAACGCGUCCCCCUCCUAAGGAGCAGACUGCGGGUUUGAGUCCCGUACGCAACG [U28C A42C C55U G68C],≤ 0.5
